Here are results for two compounds from ChEMBL document CHEMBL4138188, “Eurycomalactone Inhibits Expression of Endothelial Adhesion Molecules at a Post-Transcriptional Level” (J Nat Prod, 2017).

Activity calls are given as the source filed them. The rule behind the calls is not given here.

The species entered for experiment [1] is Homo sapiens. Description: Reduction in survivin level in HUVECtert at 1 uM by Western blot analysis. Type of experiment: functional. The settings on record: TDE = time-dependent effect. The gist of the method:
(§1)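 HUVECtert treated with 1 μM cycloheximide, 2 μM agent, vehicle, or left untreated for a time course; cyclin D1 or survivin by Western blot, actin loading control; means ± SD of three blots, one-way ANOVA/Dunnett versus untreated.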
A general note: Immunoblotting shows a protein as a band on a membrane.

Experiment [2] is filed under the species Homo sapiens. Description: Reduction in cyclin A level in HUVECtert at 1 uM after 8 hrs by Western blot analysis. The format is functional.
The species entered for experiment [3] is Homo sapiens. Description: Inhibition of NF-kappaB in HUVECtert assessed as reduction in TNFalpha-induced VCAM-1 mRNA expression level at 35 uM pretreated for 30 mins followed by TNFalpha stimulation measured after 4 hrs by qRT-PCR analysis. In general terms: In qPCR the cycle at which signal appears reflects the starting amount.
The species entered for experiment [4] is Homo sapiens. Put plainly: Inhibition of de novo protein synthesis in HUVECtert at 1 to 35 uM after 30 mins by Click-iT OPP/Alexa fluor 488 picolyl azide reagent based flow cytometry. The format is functional. The gist of the method:
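HUVECtert (1 × 10^6 cells in tubes) exposed 30 min to agent (2 or 5 μM; cycloheximide 1−35 μM) or vehicle, then 20 μM OPP 30 min; fixed, permeabilised, Alexa 488 click-labelled in Tris buffer pH 7.4; FL-1 flow cytometry relative to control; n = 3, one-way ANOVA/Dunnett.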
(Flow cytometry measures light scatter and fluorescence of single cells or particles in a stream.)

Experiment [5] is filed under the species Homo sapiens. Put plainly: Reduction in cyclin D1 level in HUVECtert at 1 uM by Western blot analysis. The format is functional. The note with it: TDE = time-dependent effect. The gist of the method:
as §1

The species entered for experiment [6] is Homo sapiens. Description: Inhibition of NF-kappaB in HUVECtert assessed as reduction in TNFalpha-induced ICAM-1 mRNA expression level at 35 uM pretreated for 30 mins followed by TNFalpha stimulation measured after 4 hrs by qRT-PCR analysis.
The species entered for experiment [7] is Homo sapiens. Description: Inhibition of NF-kappaB in HUVECtert assessed as reduction in TNFalpha-induced E-selectin mRNA expression level at 35 uM pretreated for 30 mins followed by TNFalpha stimulation measured after 2 hrs by qRT-PCR analysis.
The species entered for experiment [8] is Homo sapiens. Description: Inhibition of de novo protein synthesis in HUVECtert at 1 to 35 uM after 30 mins by Click-iT OPP/Alexa fluor 488 picolyl azide reagent based confocal fluorescence microscopy. Type of experiment: functional. The gist of the method: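 Cells on gelatin coverslips (24 h) exposed 30 min to agent (2 or 5 μM; cycloheximide 1, 3.5, 35 μM) or 0.1% DMSO, then 20 μM OPP for 30 min; formaldehyde fixation, Triton permeabilisation, Alexa 488 picolyl azide click reaction 30 min, nuclear counterstain; confocal imaging at 10×, constant gain and exposure.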

Experiment [9] is described as follows: Inhibition of NF-kappaB in HUVECtert assessed as reduction in TNFalpha-induced VCAM-1 expression level pretreated for 30 mins followed by TNFalpha stimulation measured after 18 hrs by flow cytometry. Also noted: species or system Homo sapiens. The gist of the method:
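FITC-antibody surface staining, flow cytometry; expression relative to TNFα-stimulated control. Parthenolide 10 μM as positive control; means ± SD, n = 3, one-way ANOVA/Dunnett versus vehicle.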

The species named for experiment [10] is Homo sapiens. Put plainly: Inhibition of NF-kappaB in HUVECtert assessed as reduction in cyclin D1 mRNA expression level at 1 uM measured up to 240 mins by qRT-PCR analysis. The gist of the method:
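HUVECtert incubated without TNFα with 2 μM agent, 1 μM cycloheximide or 0.1% DMSO for 0.5−4 h; cyclin D1 mRNA by qRT-PCR, 2−ΔΔCt analysis.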

The species entered for experiment [11] is Homo sapiens. Description: Reduction in p53 level in HUVECtert at 1 uM after 8 hrs by Western blot analysis. Type of experiment: functional.
For experiment [12], the species on record is Homo sapiens. Description: Inhibition of NF-kappaB in HUVECtert assessed as reduction in TNFalpha-induced VCAM-1 mRNA expression level at 10 uM pretreated for 30 mins followed by TNFalpha stimulation measured after 4 hrs by qRT-PCR analysis. The gist of the method:
(§2)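 HUVECtert (immortalised HUVEC, used to passage 15), 0.5 × 10^6 cells grown 48 h on gelatin-coated dishes. Preincubated 30 min with compound or 0.1% DMSO vehicle, then TNFα 10 ng/mL for 2 h (E-selectin) or 4 h (VCAM-1, ICAM-1). After RNA isolation and cDNA synthesis, mRNA was quantified by qRT-PCR using the 2−ΔΔCt method. Means ± SD, n = 3.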

The species entered for experiment [13] is Homo sapiens. Put plainly: Inhibition of NF-kappaB in HUVECtert assessed as reduction in TNFalpha-induced ICAM-1 mRNA expression level at 10 uM pretreated for 30 mins followed by TNFalpha stimulation measured after 4 hrs by qRT-PCR analysis. The gist of the method: as §2
Experiment [14] is filed under the species Homo sapiens. Put plainly: Inhibition of NF-kappaB in HUVECtert assessed as reduction in TNFalpha-induced E-selectin mRNA expression level at 10 uM pretreated for 30 mins followed by TNFalpha stimulation measured after 2 hrs by qRT-PCR analysis. The gist of the method:
as §2

The IC50 is the concentration at which inhibition is half-maximal. As to `C[C@@H]1C[C@@H]([C@H](O)CC2CC(=O)NC(=O)C2)C(=O)[C@@H](C)C1` [CYCLOHEXIMIDE], the Activity result in experiment [1] and in experiment [5] was “Tde” in each case. Further, the outcome in experiment [2] and in experiment [11] was inactive. Also, the inhibition result in experiment [3], in experiment [4] and in [8] was “Active” throughout. The inhibition entry in [6], in [7] and in experiment [10] was “inactive” each time. Also, in experiment [9], the IC50 turned out to be 300 nM.

Consider `C=C1C(=O)O[C@@H]2C3O[C@]3(C)CC/C=C(\C)CC[C@@H]12` (some centres undefined), for which the inhibition entry in experiment [12], in experiment [13] and in experiment [14] was “Active” in each case.
